Data on two molecules can be found in ChEMBL document CHEMBL3352366, “Synthesis and biological evaluation of 2,3-dihydroimidazo[1,2-a]benzimidazole derivatives against Leishmania donovani and Trypanosoma cruzi” (Eur J Med Chem, 2014).

Each structure is given as a SMILES string. Calls of active or inactive are those of the source. The rule behind the calls is not given here.

In data set [1] the test system is Trypanosoma cruzi. In words: Antitrypanosomal activity against intracellular Trypanosoma cruzi infected in human U2OS cells after 48 hrs by confocal microscopy. In kind it is functional, organism-based. Put shortly:
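T. cruzi tissue-culture trypomastigotes were raised in LLC-MK2 cells. U2OS cells and parasites were mixed, dispensed onto compound plates and incubated 48 h at 37 °C, 5 % CO₂. Cells were fixed with 4 % paraformaldehyde, DRAQ5-stained and imaged by confocal microscopy to count parasites and infection ratio. Controls: benznidazole 400 µM and 1 % DMSO. EC₅₀ derived from infection ratio normalized to the controls.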

Data set [2] in a line: Cytotoxicity against human U2OS cells infected with intracellular Trypanosoma cruzi. Format: cell-based. The gist of the method: (§1)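 U2OS cytotoxicity was measured in the same 48 h T. cruzi infection assay by counting host cell numbers in the DRAQ5-stained confocal images to give CC₅₀. SI was calculated from EC₅₀ and CC₅₀.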
Data set [3] in a line: Selectivity index, ratio of IC50 for human U2OS cells to IC50 for intracellular Trypanosoma cruzi. Format: toxicity, cell-based. To be noted: U2OS cells versus intracellular Trypanosoma cruzi, read-out: Selectivity Index. The gist of the method: as §1
For data set [4], the system named is Trypanosoma cruzi. Nature of the data set: Antitrypanosomal activity against intracellular Trypanosoma cruzi infected in human U2OS cells assessed as reduction in parasite count at 400 uM after 48 hrs by confocal microscopy. In kind it is functional, organism-based.
For data set [5], the system named is Trypanosoma cruzi. In words: Antitrypanosomal activity against intracellular Trypanosoma cruzi infected in human U2OS cells assessed as reduction in parasite count at 12.5 uM after 48 hrs by confocal microscopy. In kind it is functional, organism-based.
Data set [6] has as its system Leishmania donovani. Nature of the data set: Antileishmanial activity against intracellular amastigote stage of Leishmania donovani MHOM/ET/67/HU3 infected in human THP1 cells after 3 days by confocal microscopy. To be noted: MHOM/ET/67/HU3, THP-1, 72 h. Format: functional, organism-based.
Data set [7] can be described thus: Cytotoxicity against human THP1 cells infected with intracellular amastigote stage of Leishmania donovani MHOM/ET/67/HU3. In kind it is cell-based, THP-1. The gist of the method: (§2)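 Host THP-1 cytotoxicity was taken from the same intracellular amastigote images (PMA-differentiated, infected, 3-day compound exposure) by counting cell numbers normalized to 1 % DMSO. CC₅₀ is the average of duplicates; SI was calculated from EC₅₀ and CC₅₀.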

Data set [8] can be described thus: Selectivity index, ratio of IC50 for human THP1 cells to IC50 for intracellular amastigote stage of Leishmania donovani MHOM/ET/67/HU3. Format: toxicity, cell-based, THP-1. The note with it: read-out: Selectivity Index. Put shortly: as §2
Data set [9] concerns Leishmania donovani. In words: Antileishmanial activity against intracellular amastigote stage of Leishmania donovani MHOM/ET/67/HU3 infected in human THP1 cells assessed as reduction in parasite count at 12.5 uM after 3 days by confocal microscopy. In kind it is functional, organism-based. The note with it: THP-1.
The test system of data set [10] is Trypanosoma cruzi. Nature of the data set: Antitrypanosomal activity against intracellular Trypanosoma cruzi infected in human U2OS cells assessed as reduction in parasite count at 6.25 uM after 48 hrs by confocal microscopy. In kind it is functional, organism-based.
The subject of data set [11] is Leishmania donovani. In words: Antileishmanial activity against extracellular promastigote stage of Leishmania donovani MHOM/ET/67/HU3 incubated for 28 hrs followed by additional 20 hrs incubation.

What is called EC50 is the concentration giving half of the maximal effect. High values mean a less potent agent, low ones a more potent agent. The term CC50 denotes the concentration giving 50% cytotoxicity. Lower therefore signals greater toxicity to the cells. In the data set on Trypanosoma cruzi [1], `O=C(Cn1ccnc1[N+](=O)[O-])NCc1ccccc1` [BENZNIDAZOLE] displayed an EC50 of 20.7 µM. This molecule also displayed a half-maximal cytotoxic concentration (CC50) in [2] above 50 µM. Moreover, the selectivity ratio in [3] is above 2.42. Further, the “growth inhibition (GI)” value with Trypanosoma cruzi [4] was “Active”. Moreover, the “growth inhibition (GI)” value in the data set with Trypanosoma cruzi [5] was “inactive”.

Regarding `CC(C)(C)c1ccc(CN2C3=NCCN3c3ccccc32)cc1`, the EC50 with Leishmania donovani [6] came out at 3.05 µM; in the data set with Trypanosoma cruzi [1] it was 1.1 µM; with Leishmania donovani [11], 1.25 µM. The CC50 in [7] was above 50 µM; in data set [2], 36.5 µM. Also, the values for the selectivity ratio in [8] and in [3] were above 16.4 and 33.2, respectively. For the same molecule, the inhibition entry in the data set with Trypanosoma cruzi [1] is “Dose-dependent effect”. Besides, the “growth inhibition (GI)” value with Leishmania donovani [9] and in the data set with Trypanosoma cruzi [10] was “Active” throughout.
